# Screening results (PubChem BioAssay)
# Hits are enriched below; roughly 1.6% of the tested compounds scored in any of these assays.
# eIF4E 4G PPI = inhibitors of eIF4E and eIF4G interaction in translation initiation | TR-FRET eIF4E-eIF4GI(517-606) binding, 2 h | inhibition, % at 21.7 µM | 220,000 tested, 0.37% active | AID 782;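 active means inhibition above about 30%, limit read from the data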
# 14-3-3 Bad PPI = disrupts binding of bovine 14-3-3 zeta to phospho-Bad peptide. AID 781. 220,000 tested, 0.71% active. inhibition, % at 21.7 µM. P63103. TR-FRET 14-3-3zeta/Dy647-pBad peptide displacement, 1 h;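 active means inhibition above about 70%, limit read from the data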
# Target sequence (P63103 whole entry, looked up): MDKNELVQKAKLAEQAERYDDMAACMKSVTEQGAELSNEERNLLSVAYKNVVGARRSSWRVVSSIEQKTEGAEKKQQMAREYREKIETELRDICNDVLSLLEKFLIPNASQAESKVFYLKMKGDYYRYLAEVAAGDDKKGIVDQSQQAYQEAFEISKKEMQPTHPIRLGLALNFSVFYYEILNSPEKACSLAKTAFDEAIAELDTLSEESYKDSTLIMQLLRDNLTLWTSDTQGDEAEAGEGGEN
# EBV gp42 block = inhibitors of Epstein-Barr virus glycoprotein 42 | Q1HVG2 | 220,000 tested, 0.42% active | Fluorescence polarization binding assay, mP read-out | inhibition, % (tested at 21.74 µM)
# Target sequence (Q1HVG2 whole entry, looked up): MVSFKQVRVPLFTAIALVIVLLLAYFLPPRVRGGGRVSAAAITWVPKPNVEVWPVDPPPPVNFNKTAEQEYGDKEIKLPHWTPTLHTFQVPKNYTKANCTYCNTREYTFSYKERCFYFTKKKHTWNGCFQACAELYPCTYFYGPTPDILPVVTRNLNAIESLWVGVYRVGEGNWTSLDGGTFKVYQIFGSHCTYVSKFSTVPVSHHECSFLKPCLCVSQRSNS
# RBBP9 inhibitor = blocks human serine hydrolase RBBP9; O75884; recombinant RBBP9, FP-Rh probe fluorescence polarization; inhibition, % at 7.94 µM; 220,000 tested, 0.2% active;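 active means inhibition above the campaign mean of all tested compounds plus 3 SD, cut at about 14% in these data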
#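 Test system: recombinant human RBBP9; Timing: 30 min then 45 min, 25 °C; Detection: fluorescence polarization; Control set: RBBP9 with DMSO as uninhibited control, no-protein wells as full inhibition; Compound dosing: one concentration, 7.94 µM nominal, 0.794% DMSO; Probe or stimulus: FP-Rh activity-based probe, 375 nM before mixing.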
# PKD1 inh = PKD1 (human) kinase inhibition; AID 797; 200,000 tested, 0.056% active; Q15139; inhibition, % (no concentration beside the values); PKD1 kinase fluorescence polarization assay
# RBBP9 inh conf = human RBBP9 inhibition, confirmation; shares compounds with RBBP9 inhibitor; recombinant RBBP9, FP-Rh probe fluorescence polarization; inhibition, % at 7.94 µM; 410 tested, 36% active; AID 1537;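 active means inhibition above the hit cutoff derived for the primary screen, cut at about 15% in these data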
# Numbers stand for hits; i = inactive; nt = no result shown. Unless noted, no stated cut-off is given here; in the data, active means inhibition above about 50%; inactive means the rest.
SMILES,eIF4E 4G PPI,14-3-3 Bad PPI,EBV gp42 block,RBBP9 inhibitor,PKD1 inh,RBBP9 inh conf
CN1CCN(C2=Nc3cc(Cl)ccc3Nc3ccccc32)CC1,i,i,i,i,i,nt
CCOC(=O)C(C)(C)Sc1ncnc2nc[nH]c12,i,i,i,15.9,i,i
CC(=O)N(C1=C(Cl)C(=O)c2ccccc2C1=O)C1CCCCC1,i,i,i,55,nt,89
COc1cc(CN2CCN(c3ccccc3F)CC2)cc(OC)c1O,i,i,i,15.1,i,i
CC(C)(C)C(=O)N1N=C(c2ccc(NS(C)(=O)=O)cc2)CC1c1cccs1 (stereo unspecified),i,i,i,i,i,nt
O=c1c2ccccc2sn1-c1ccccc1,54,i,i,51,i,50
Cc1cc(C)nc(/N=C(\NC(=O)C(C)(C)C)Nc2ccc(F)cc2)n1,i,i,i,15,nt,i
CCCCSc1cnn(-c2ccccc2)c(=O)c1SCCCC,i,i,i,15.6,i,i
CC(=O)Nc1ccc(Nc2nc(C)nc3c2oc2ccccc23)cc1,i,i,i,i,i,nt
O=C(O)/C=C/C(=O)NC1CCC(CC2CCC(NC(=O)/C=C/C(=O)O)CC2)CC1 (stereo unspecified),i,i,i,20.6,i,i
Cc1cc(-c2onc(C)c2C(N)=O)no1,i,i,i,14.4,nt,i
O=C(CSc1nnc2ccccn12)N1CCOCC1,i,i,i,14,i,i
CCN(CC)S(=O)(=O)c1cccc(C(=O)N/N=C/c2ccc(O)c(O)c2O)c1,i,i,i,18,i,66
Cc1ccc(SCc2cc(=O)n3ccsc3n2)c(C)c1,i,i,i,i,i,nt
C=CCS/C(N)=N\N=C\c1cc(Br)cc([N+](=O)[O-])c1O,i,i,i,i,nt,nt
C#CCOCCOCCOCCNc1nc(N2CCN(C(=O)[C@H](C)n3cc(CCCN=C(N)N)nn3)CC2)nc(N2CCN(C(=O)[C@H](C)n3cc(CCCN=C(N)N)nn3)CC2)n1,i,i,i,i,i,nt
O=S(=O)(c1cccs1)N1CN(Cc2ccco2)c2nc3ccccc3nc21,i,i,i,33.5,nt,i
CCc1cc(/C(Cc2ccc3ccccc3n2)=N\O)c(O)cc1O,i,i,i,46,i,50
Brc1cc(Br)cc(CN2CCSCC2)c1,i,i,i,i,nt,nt
O=c1cc(CSc2nc3ccccc3c(=O)[nH]2)c2ccc(O)cc2o1,i,i,i,i,i,nt
COc1cccc(C(=O)NC2CC3CCCC(C2)N3CC(=O)Nc2ccc(N(C)C)cc2)c1 (stereo unspecified),i,i,i,i,i,nt
COc1ccc(C)cc1S(=O)(=O)N(C)CC(=O)N1CCN(c2ccccc2)CC1,i,i,i,i,i,nt
CCC(=O)N/C(=N/c1nc(C)cc(C)n1)Nc1ccc(OC)cc1,i,i,i,19,i,i
COc1ccc(-c2cc(-c3c(O)c(OC)c4occc4c3OC)[nH]n2)cc1,i,i,i,i,i,nt
Cc1cc(C(=O)O)ccc1-n1c(C)ccc1C,i,i,i,i,i,nt
SMILES,eIF4E 4G PPI,14-3-3 Bad PPI,EBV gp42 block,RBBP9 inhibitor,PKD1 inh,RBBP9 inh conf
Cc1cccc2c(C(=O)Nc3ccc(Br)cc3)cc(-c3ccccn3)nc12,i,i,i,i,i,nt
Cc1ccc(NCC(=O)N/N=C/c2cccn2C)cc1,i,i,i,17,nt,i
CCn1c(C(=O)NCc2cccnc2)cc2sc(Cl)cc21,i,i,i,15,i,i
CC(=O)C(=Nc1ccccc1Cl)NNc1ccc(Cl)cc1,i,i,i,37,i,i
COc1ccc(Cn2nc(C)n(N(C)c3ncc(C(F)(F)F)cc3Cl)c2=O)cc1,i,i,i,i,i,nt
CCN(CC)S(=O)(=O)c1ccc(N2CCCCC2)c(NC(=O)/C(C#N)=C/c2ccc(OC)cc2)c1,i,i,i,i,i,nt
Fc1cccc(/C=N/Nc2ncnc3nc[nH]c23)c1,i,i,i,i,i,nt
Cc1noc(C)c1COc1ccc(C(=O)OCC(=O)NCCN2C(=O)CSC2=O)cc1,i,i,i,i,i,nt
N#CC1=C(N)Oc2ccc3ccc(O)cc3c2C1c1ccsc1 (stereo unspecified),i,i,161,53,i,47
Cc1ccc(-n2c(N)c(C(=O)NCc3ccco3)sc2=S)cc1,i,i,i,i,i,nt
CSc1sc(-c2n[nH]c(=S)n2C)c2c1C=CCC2,i,i,i,i,nt,nt
COC(=O)c1c(C)[nH]c(C=O)c1-c1ccccc1,i,i,i,i,nt,nt
COC(=O)c1ccccc1NC(=O)CCCn1nc([N+](=O)[O-])c(Br)c1C,i,i,i,i,i,nt
CCOC(=O)C1(Cc2ccc(OC)cc2)CCN(C(=O)c2cccc3nccnc23)CC1,i,i,i,15.7,i,i
Cc1cccnc1Nc1nc(-c2ccc(O)c(O)c2)cs1,i,i,i,25.4,i,55.2
COc1ccc(C(=O)c2sc3nc(-c4ccccc4)ccc3c2N)cc1,i,i,i,i,i,nt
CN(C)S(=O)(=O)c1cccc(NC(=S)N/N=C/c2ccc(O)c(O)c2O)c1,42,i,i,32,nt,51
CCOc1ccc(S(=O)(=O)Nc2ccc(S(=O)(=O)N3CCCCC3)cc2)cc1,i,i,i,15,i,i
C/C(=C\C(=O)c1ccccc1)Nc1ccc(O)cc1,i,i,i,i,i,nt
CCOC(=O)C1CCN(C(=O)N(CC)CC)CC1,i,i,i,i,i,nt
CCCNS(=O)(=O)c1ccc(NC(=O)c2ccccn2)cc1,i,i,i,i,i,nt
CN=c1scc(-c2ccccc2F)n1/N=C/c1ccc(O)c(O)c1O,i,i,i,32.7,i,59.5
CN=c1scc(-c2ccco2)n1/N=C/c1ccc(O)c(O)c1,i,i,i,25.9,i,i
C/C(=C\C(=O)c1cccnc1)Nc1ccc(O)cc1,i,i,i,42.8,i,i
O=C(CSc1ccc2ccccc2n1)c1ccccc1,i,i,i,17.5,nt,i
SMILES,eIF4E 4G PPI,14-3-3 Bad PPI,EBV gp42 block,RBBP9 inhibitor,PKD1 inh,RBBP9 inh conf
NC(=O)COC(=O)C12CC3CC(CC(O)(C3)C1)C2,i,i,i,51,i,i
CSc1nc2ccc(NC(=O)c3cc4ccccc4o3)cc2s1,i,i,i,i,i,nt
CCOC(=O)c1cc(=O)[nH]c2ccccc12,i,i,i,i,i,nt
O=[N+]([O-])c1cccc2c(N3CCCC3)ccnc12,i,i,i,i,i,nt
NS(=O)(=O)c1ccc(N/N=C/c2ccc(O)c(O)c2O)c([N+](=O)[O-])c1,78,89,97,64,nt,84
Cc1ccc(NC(=O)COC(=O)/C=C/c2cccs2)c(C)c1,i,i,i,i,i,nt
C/C(=N/NC(=O)CNC(=O)COc1ccccc1)c1ccco1,i,i,i,i,i,nt
COc1cc2ncnc(NCCCN3CCOCC3)c2cc1OC,i,i,i,15,nt,i
